From ChEMBL document CHEMBL2029264, “Indole-based fibrates as potential hypolipidemic and antiobesity agents” (J Med Chem, 2012) come the findings set out here.

Data set [1] concerns Rattus norvegicus. Kind of data set: Toxicity in HFD-induced hyperlipidemic Charles Foster rat at 100 mg/kg/day, po administered for 4 weeks by autopsy analysis. In kind it is organism-based. Details: route oral. The note with it: in vivo, 672 h. Summed up: (§1)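 Male Charles Foster rats (200−225 g) were fed a high-fat diet for 4 weeks, then dosed at 100 mg/kg/d alongside the same diet for 4 more weeks. Survival was monitored. After an overnight fast, blood was drawn and the animals were sacrificed. Macroscopic inspection and autopsy were then performed, with n = 6 per group.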

Data set [2] relates to Rattus norvegicus. Kind of data set: Toxicity in HFD-induced hyperlipidemic Charles Foster rat at 100 mg/kg/day, po administered for 4 weeks by macroscopic analysis. On the set-up: route oral. Format: organism-based. The note with it: in vivo, 672 h. Put shortly:
as §1

As to `CCOC(=O)C(C)Oc1ccc(C(c2cn(CC)c3ccccc23)c2cn(CC)c3ccccc23)cc1` (configuration not stated), the Activity entry with Rattus norvegicus [1] and in the data set with Rattus norvegicus [2] was “Non-toxic” each time.
